According to ChEMBL document CHEMBL1152850, “Efficient inhibition of the Alzheimer's disease beta-secretase by membrane targeting” (Science, 2008):
The source made the active and inactive calls. The rule behind the calls is not given here. Square brackets hold non-standard residues; d marks the D form. Peptide text beside a SMILES is read from it. * marks the point of attachment. Piperazinyl(4-RhodamineB) = CCN(CC)c1ccc2c(-c3ccccc3C(=O)N3CCN(*)CC3)c3ccc(=[N+](CC)CC)cc-3oc2c1; X4 = CC(C)CCC[C@@H](C)[C@H]1CC[C@H]2[C@@H]3CC[C@H]4C[C@@H](OCC(=O)*)CC[C@]4(C)[C@H]3CC[C@]12C; X1 = CC(C)CCC[C@@H](C)[C@H]1CC[C@H]2[C@@H]3CCC4C[C@@H](O*)CC[C@]4(C)[C@H]3CC[C@]12C; Sta = CC(C)C[C@H](N)[C@@H](O)CC(=O)O; PEG4 = NCCOCCOCCOCCOCCC(=O)O; PEG3 = NCCOCCOCCOCCC(=O)O; X3 = CCCCCCCCCCCCCCCCO*; X2 = CCCCCCCCCCCCCCO*; βAla = NCCC(=O)O

How the values were obtained:
[1] = target: Beta-secretase 1 (Homo sapiens) (UniProt P56817); assay: Inhibition of BACE1 mediated APP cleavage in human HeLa cells expressing swAPP at 200 nM by electrochemiluminescence assay; type: cell-based
[2] = target: Beta-secretase 1 (Homo sapiens) (UniProt P56817); assay: Inhibition of BACE1 ectodomain relative to control
[3] = target: Beta-secretase 1 (Mus musculus) (UniProt P56818); assay: Inhibition of BACE1 mediated APP cleavage in mouse N2a cells expressing swAPP by electrochemiluminescence assay; type: cell-based
[4] = target: Beta-secretase 1 (Homo sapiens) (UniProt P56817); assay: Inhibition of BACE1 mediated APP cleavage in human HeLa cells expressing swAPP assessed as as beta cleaved ectodomain of APP level; type: cell-based
Mus musculus = assay: Reduction in amyloid beta production in transgenic swAPP/PSDE9 mouse expressing APP KM670/671NL mutant and presenilin-1 […] at 10 mM dosed stereotaxically into hippocampus after 4 hrs; type: functional, organism-based
In short: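 APPsw/PSΔE9 transgenic mice given a stereotaxic injection into the hippocampus, with DMSO as solvent control; hippocampal Aβ measured 4 hours later. Means ± SD, Student t test.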

[5] = target: Beta-secretase 1 (Homo sapiens) (UniProt P56817); assay: Inhibition of BACE1 mediated APP cleavage in human HeLa cells expressing swAPP at 200 nM after 4 hrs; type: cell-based
In short: (§1)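 HeLa-swAPP cells incubated with compounds at 20 nM or 200 nM for 4 hours; harvested medium assayed for sAPPβ and expressed as percent inhibition of β cleavage, mean ± SD.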

[6] = target: Beta-secretase 1 (Homo sapiens) (UniProt P56817); assay: Inhibition of BACE1 mediated APP cleavage in human HeLa cells expressing swAPP at 20 nM after 4 hrs; type: cell-based; in short: as §1
[7] = target: Beta-secretase 1 (Homo sapiens) (UniProt P56817); assay: Inhibition of BACE1 mediated APP cleavage in human HeLa cells expressing swAPP at 2 uM after 4 hrs by immunoblot; type: cell-based
[8] = target: Beta-secretase 1 (Homo sapiens) (UniProt P56817); assay: Inhibition of BACE1 mediated APP cleavage in human HeLa cells expressing swAPP assessed as amyloid beta production at 2 uM after 4 hrs by immunoblot; type: cell-based
[9] = target: Beta-secretase 1 (Homo sapiens) (UniProt P56817); assay: Inhibition of BACE1 mediated APP cleavage in human HeLa cells expressing swAPP assessed as amyloid beta production using rhodamine-labeled compound at 2 uM; type: cell-based
In short: (§2)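 Rhodamine-labeled inhibitors at 2 μM on HeLa-swAPP cells; medium analyzed by ECL for sAPPβ and Aβ40, with viability (percent survival). Means ± SD, representative of three independent experiments.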

[10] = target: Beta-secretase 1 (Homo sapiens) (UniProt P56817); assay: Inhibition of BACE1 mediated APP cleavage in human HeLa cells expressing swAPP assessed as beta cleaved ectodomain of APP level using rhodamine-labeled compound at 0.1 mM; type: cell-based
In short: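 HeLa-swAPP cells treated with a range of concentrations of the sterol-linked inhibitor; β-cleaved ectodomain detected by immunostaining and imaging, nuclei counterstained with DAPI.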

[11] = target: Beta-secretase 1 (Homo sapiens) (UniProt P56817); assay: Inhibition of BACE1 mediated APP cleavage in human HeLa cells expressing swAPP assessed as as beta cleaved ectodomain of APP level using rhodamine-labeled compound at 2 uM; type: cell-based; in short: as §2
HeLa [12] = assay: Increase in alpha secretase mediated APP cleavage in human HeLa cells expressing swAPP assessed as alpha cleaved ectodomain of APP at 200 nM by electrochemiluminescence assay; type: cell-based
HeLa [13] = assay: Increase in alpha secretase mediated APP cleavage in human HeLa cells expressing swAPP at 2 uM after 4 hrs by immunoblot; type: cell-based
Drosophila [14] = assay: Reduction on lethality of Drosophila UAS-APP/UAS-APP; UAS-BACE523/UAS-BACE523 flies expressing BACE mutant assessed as increase in survival by measuring eclosion numbers 4 mM dosed in diet; type: functional, organism-based
Drosophila [15] = assay: Reduction on lethality of Drosophila w:actin-GAL4/Cyo;UASDPsn/Tm3 flies expressing presenilin mutant assessed as increase in survival by measuring eclosion numbers 4 mM dosed in diet; type: functional, organism-based

Beta-secretase 1 (Homo sapiens), sequence (P56817 whole entry, the tested form may be a part): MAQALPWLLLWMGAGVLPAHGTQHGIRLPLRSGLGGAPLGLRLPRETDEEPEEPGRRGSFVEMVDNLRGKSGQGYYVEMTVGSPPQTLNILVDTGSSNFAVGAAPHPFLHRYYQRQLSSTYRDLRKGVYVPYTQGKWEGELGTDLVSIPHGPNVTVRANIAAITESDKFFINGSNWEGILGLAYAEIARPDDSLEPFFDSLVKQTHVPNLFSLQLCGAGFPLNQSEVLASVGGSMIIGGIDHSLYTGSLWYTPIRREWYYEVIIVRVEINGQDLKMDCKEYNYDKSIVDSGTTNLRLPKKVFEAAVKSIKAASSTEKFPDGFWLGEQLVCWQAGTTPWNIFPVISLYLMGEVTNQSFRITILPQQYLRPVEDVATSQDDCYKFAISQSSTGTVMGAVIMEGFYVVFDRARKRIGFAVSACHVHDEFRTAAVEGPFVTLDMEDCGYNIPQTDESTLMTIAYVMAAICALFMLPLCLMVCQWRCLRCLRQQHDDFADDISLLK
Beta-secretase 1 (Mus musculus), sequence (P56818 whole entry, the tested form may be a part): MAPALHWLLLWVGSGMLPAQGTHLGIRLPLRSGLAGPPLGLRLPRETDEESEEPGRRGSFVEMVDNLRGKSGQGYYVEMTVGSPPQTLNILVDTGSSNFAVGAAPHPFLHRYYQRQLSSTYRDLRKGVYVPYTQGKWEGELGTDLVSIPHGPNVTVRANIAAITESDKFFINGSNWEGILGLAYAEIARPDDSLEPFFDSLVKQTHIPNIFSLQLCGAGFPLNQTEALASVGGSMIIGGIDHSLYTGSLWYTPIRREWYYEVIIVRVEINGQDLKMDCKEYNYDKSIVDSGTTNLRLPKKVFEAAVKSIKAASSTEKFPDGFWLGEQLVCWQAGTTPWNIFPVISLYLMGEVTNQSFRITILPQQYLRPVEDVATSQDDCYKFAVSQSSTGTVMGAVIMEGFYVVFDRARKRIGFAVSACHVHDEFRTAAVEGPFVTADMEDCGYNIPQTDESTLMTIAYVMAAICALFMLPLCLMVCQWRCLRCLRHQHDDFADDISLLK

**Q.** For `CC(C)C[C@H](NC(=O)[C@H](CC(N)=O)NC(=O)[C@@H](NC(=O)[C@@H](N)CCC(=O)O)C(C)C)[C@@H](O)CC(=O)N[C@H](C(=O)N[C@@H](C)C(=O)N[C@@H](CCC(=O)O)C(=O)N[C@@H](Cc1ccccc1)C(=O)NCCOCCOCCOCCOCCC(=O)NCCOCCOCCOCCC(=O)NCCOCCOCCOCCOCCC(=O)NCCOCCOCCOCCC(=O)NCCOCCOCCOCCOCCC(N)=O)C(C)C` (H-EVN[Sta]VAEF[PEG4][PEG3][PEG4][PEG3][PEG4]-NH2), which inhibition [1] is on record?
**A.** inactive

**Q.** With `CCN(CC)c1ccc2c(-c3ccccc3C(=O)N3CCN(C(=O)CC[C@H](NC(=O)CCNC(=O)[C@H](CCCN=C(N)N)NC(=O)[C@H](CCCN=C(N)N)NC(=O)CO[C@H]4CC[C@@]5(C)[C@@H](CC[C@@H]6[C@@H]5CC[C@]5(C)[C@@H]([C@H](C)CCCC(C)C)CC[C@@H]65)C4)C(=O)NCCC(=O)NCC(=O)N[C@@H](CCC(=O)O)C(=O)N[C@H](C(=O)N[C@@H](CC(N)=O)C(=O)N[C@@H](CC(C)C)[C@@H](O)CC(=O)N[C@H](C(=O)N[C@@H](C)C(=O)N[C@@H](CCC(=O)O)C(=O)N[C@@H](Cc4ccccc4)C(N)=O)C(C)C)C(C)C)CC3)c3ccc(=[N+](CC)CC)cc-3oc2c1` (X4-RR[βAla]E(Piperazinyl(4-RhodamineB))[βAla]GEVN[Sta]VAEF-NH2) as the compound, how does the inhibition [1] read?
**A.** inactive

**Q.** How did the inhibition [2] turn out when `CC(C)C[C@H](NC(=O)[C@H](CC(N)=O)NC(=O)[C@@H](NC(=O)[C@@H](N)CCC(=O)O)C(C)C)[C@@H](O)CC(=O)N[C@H](C(=O)N[C@@H](C)C(=O)N[C@@H](CCC(=O)O)C(=O)N[C@@H](Cc1ccccc1)C(N)=O)C(C)C` (HELM PEPTIDE1{E.V.N.[CC(C)C[C@H](N[*:1])[C@@H](O)CC(=O)[*:2]].V.A.E.F.[am]}$$$$V2.0) was run?
**A.** Active

**Q.** What about the inhibition [3] of the same compound?
**A.** inactive

**Q.** What about the inhibition [4] of the same compound?
**A.** inactive

**Q.** And the inhibition (Mus musculus)?
**A.** inactive

**Q.** Which inhibition [5] does the source give for `CCCCCCCCCCCCCCCCOC(=O)C[C@H](NC(=O)CCOCCOCCOCCOCCNC(=O)CCOCCOCCOCCNC(=O)CCOCCOCCOCCOCCNC(=O)CCOCCOCCOCCNC(=O)CCOCCOCCOCCOCCNC(=O)[C@H](Cc1ccccc1)NC(=O)[C@H](CCC(=O)O)NC(=O)[C@H](C)NC(=O)[C@@H](NC(=O)C[C@H](O)[C@H](CC(C)C)NC(=O)[C@H](CC(N)=O)NC(=O)[C@@H](NC(=O)[C@@H](N)CCC(=O)O)C(C)C)C(C)C)C(N)=O` (H-EVN[Sta]VAEF[PEG4][PEG3][PEG4][PEG3][PEG4]D(X3)-NH2) here?
**A.** Active

**Q.** And the inhibition [6]?
**A.** Active

**Q.** Which inhibition [7] does the source give for `CC(C)CCC[C@@H](C)[C@H]1CC[C@H]2[C@@H]3CCC4C[C@@H](OC(=O)C[C@H](NC(=O)CCOCCOCCOCCOCCNC(=O)CCOCCOCCOCCNC(=O)CCOCCOCCOCCOCCNC(=O)CCOCCOCCOCCNC(=O)CCOCCOCCOCCOCCNC(=O)[C@H](Cc5ccccc5)NC(=O)[C@H](CCC(=O)O)NC(=O)[C@H](C)NC(=O)[C@@H](NC(=O)C[C@H](O)[C@H](CC(C)C)NC(=O)[C@H](CC(N)=O)NC(=O)[C@@H](NC(=O)[C@@H](N)CCC(=O)O)C(C)C)C(C)C)C(N)=O)CC[C@]4(C)[C@H]3CC[C@]12C` (stereo partly specified) (H-EVN[Sta]VAEF[PEG4][PEG3][PEG4][PEG3][PEG4]D(X1)-NH2) here?
**A.** Active

**Q.** What about the inhibition [8] of the same compound?
**A.** Active

**Q.** What about the inhibition [3] of the same compound?
**A.** Active

**Q.** And the inhibition [9]?
**A.** Active

**Q.** What about the inhibition [10] of the same compound?
**A.** Active

**Q.** And the inhibition [11]?
**A.** Active

**Q.** And the inhibition (HeLa [12])?
**A.** Active

**Q.** And the inhibition (HeLa [13])?
**A.** Active

**Q.** And the inhibition (Drosophila [14])?
**A.** Active

**Q.** And the Activity (Mus musculus)?
**A.** Active

**Q.** What about the inhibition (Drosophila [15]) of the same compound?
**A.** Active

**Q.** Which inhibition [5] does the source give for `CCCCCCCCCCCCCCOC(=O)C[C@H](NC(=O)CCOCCOCCOCCOCCNC(=O)CCOCCOCCOCCNC(=O)CCOCCOCCOCCOCCNC(=O)CCOCCOCCOCCNC(=O)CCOCCOCCOCCOCCNC(=O)[C@H](Cc1ccccc1)NC(=O)[C@H](CCC(=O)O)NC(=O)[C@H](C)NC(=O)[C@@H](NC(=O)C[C@H](O)[C@H](CC(C)C)NC(=O)[C@H](CC(N)=O)NC(=O)[C@@H](NC(=O)[C@@H](N)CCC(=O)O)C(C)C)C(C)C)C(N)=O` (H-EVN[Sta]VAEF[PEG4][PEG3][PEG4][PEG3][PEG4]D(X2)-NH2) here?
**A.** Active

**Q.** And the inhibition [6]?
**A.** Active
